Laboratory results taken from ChEMBL document CHEMBL1800065, “Enhanced stability and intracellular accumulation of quercetin by protection of the chemically or metabolically susceptible hydroxyl groups with a pivaloxymethyl (POM) promoiety” (J Med Chem, 2010).
Values after ≈ are worked out from the molar mass of the structure shown. Active and inactive are the calls of the source. The rule behind the calls is not given here.

Experiments:
MCF7 [1] = assay: Cell cycle arrest in human MCF7 cells assessed as decrease in accumulation at G0/G1 phase at 30 uM after 12 hrs by propidium iodide staining based flow cytometric analysis relative to quercetin; format: functional; design: scale not given: the % may be the effect or the level left
Outline: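 MCF-7 cells seeded in 35 mm dishes at 10⁵ cells and grown 12 h at 37 °C, 5% CO₂. Treated 12 h with conjugate at 30 μM, quercetin or 1% DMSO control. Propidium iodide staining, flow cytometry, percentage of cells in each phase.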

DU-145 = assay: Antiproliferative activity against human DU145 cells after 24 hrs by MTT assay; format: functional, cell-based; details: DU-145, 24 h
Outline: (§1)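 Cells seeded at 5 × 10³ per well in complete DMEM and grown 1 day at 37 °C, 5% CO₂. Compounds in DMSO diluted to 0.1–50 μM in medium, no ascorbic acid added. […] Each experiment run in triplicate and repeated three times.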

[2] = Chemical stability of the compound in cell-free DMEM culture media assessed as half life by HPLC analysis in presence of FBS; format: physicochemical; details: cell-free DMEM culture medium with FBS
Outline: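 50 μM in FBS-supplemented DMEM, diluted from 10 mM DMSO stock, no ascorbic acid, cell-free, 37 °C and 5% CO₂. Media sampled at time points up to 24 h and stored at −80 °C. Half-life determined by HPLC.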

MCF7 [3] = assay: Cellular uptake in human MCF7 cells assessed as compound remaining in cell lysates at 10 uM after 1 hr by HPLC-mass spectrophotometric analysis; format: ADME, cell-based, Lysate; details: mcf7, 1 h
Outline: (§2)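 Cells (MCF-7 or Huh-7) seeded at 10⁵ cells/well and grown 24 h (37 °C, 5% CO₂), then exposed to 10 μM compound. Media and washed, trypsinised, sonicated and filtered lysates analysed by HPLC at 1 and 12 h. Peaks collected and identified by MALDI-TOF MS; content given as percentage of integrated HPLC peak area.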

[4] = Solubility of the compound in cell-free DMEM media assessed as forward light scattering by compound by microplate neplhelometric analysis in presence of FBS; format: physicochemical; details: cell-free DMEM medium with FBS
Outline: (§3)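 Stocks in DMSO diluted to final 5–500 μM in DMEM, with or without FBS, at 1% DMSO. Forward light scattering measured by laser microplate nephelometry; solubility limit taken from the onset of scattering.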

MCF7 [5] = assay: Antiproliferative activity against human MCF7 cells after 24 hrs by MTT assay; format: functional, cell-based; details: MCF7, 24 h; outline: as §1
[6] = Aqueous solubility of the compound in PBS assessed as forward light scattering by compound by microplate neplhelometric analysis; format: physicochemical
Outline: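 Nephelometric solubility. DMSO stocks diluted in PBS (pH 7.4), 1% DMSO final, to 5–500 μM. Forward light scattering read in microplates to find the highest concentration free of scatter.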

HCT-116 [7] = assay: Cellular uptake in human HCT116 cells assessed a bright fluorescence light at 5 uM after 1 hr by fluorescence microscopic analysis; format: ADME, cell-based; details: hct-116, 1 h
HCT-116 [8] = assay: Antiproliferative activity against human HCT116 cells after 24 hrs by MTT assay in presence of antioxidative stabilizer ascorbic acid; format: functional, cell-based
Outline: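 HCT116 cells seeded at 5 × 10³ cells/well in complete DMEM and grown 1 day (37 °C, 5% CO₂). Compounds were dissolved in DMSO and diluted to 0.1–50 μM in medium containing ascorbic acid. Viability read by MTT after 24 h; triplicate wells, three independent repeats.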

[9] = Solubility of the compound in DMEM media assessed as forward light scattering by compound by microplate neplhelometric analysis; format: physicochemical; details: DMEM medium; outline: as §3
HS27 = assay: Antiproliferative activity against human HS27 cells after 24 hrs by MTT assay; format: cell-based; details: HS27, 24 h; outline: as §1
MCF7 [10] = assay: Cellular uptake in human MCF7 cells assessed as compound remaining in cell lysates at 10 uM after 12 hr by HPLC-mass spectrophotometric analysis; format: ADME, cell-based, Lysate; details: mcf7, 12 h; outline: as §2
MCF7 [11] = assay: Cellular uptake in human MCF7 cells assessed as compound remaining in culture media at 10 uM after 12 hrs by HPLC-mass spectrophotometric analysis; format: ADME, cell-based; details: mcf7, 12 h; outline: as §2
HCT-116 [12] = assay: Antiproliferative activity against human HCT116 cells after 24 hrs by MTT assay; format: functional, cell-based; details: HCT-116, 24 h; outline: as §1
Huh-7 [13] = assay: Cellular uptake in human HuH7 cells assessed as compound remaining in cell lysate at 10 uM after 1 hr by HPLC-mass spectrophotometric analysis; format: ADME, cell-based; details: huh-7, 1 h
[14] = Chemical stability of the compound in PBS buffer at pH 7.4 assessed as half life by HPLC analysis; format: physicochemical
Outline: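 Compound at 50 μM in PBS pH 7.4 at 37 °C, no stabilizer. Aliquots taken at 0–360 min and analysed by C-18 reverse-phase HPLC with UV detection at 340 nm and an acetonitrile/0.1% formic acid gradient. Half-life derived from the time course.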

MCF7 [15] = assay: Cell cycle arrest in human MCF7 cells assessed as increase in accumulation at S phase at 30 uM after 14 hrs by propidium iodide staining based flow cytometric analysis relative to quercetin; format: functional
HCT-116 [16] = assay: Cellular uptake in human HCT116 cells assessed a bright fluorescence light at 5 uM after 12 hrs by fluorescence microscopic analysis; format: ADME, cell-based; details: hct-116, 12 h
Huh-7 [17] = assay: Cellular uptake in human HuH7 cells assessed as compound remaining in culture media at 10 uM after 1 hrs by HPLC-mass spectrophotometric analysis; format: ADME, cell-based; details: huh-7, 1 h
MCF7 [18] = assay: Cellular uptake in human MCF7 cells assessed as compound remaining in culture media at 10 uM after 1 hr by HPLC-mass spectrophotometric analysis; format: ADME, cell-based; details: mcf7, 1 h; outline: as §2
[19] = Chemical stability of the compound in buffer at pH 2 assessed as half life by HPLC analysis; format: physicochemical
Outline: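 Compound incubated in pH 2.0 buffer without antioxidant stabiliser. Remaining parent followed by HPLC to derive the half-life.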

MCF7 [20] = assay: Cell cycle arrest in human MCF7 cells assessed as increase in apoptotic cells in sub-G1 phase at 30 uM after 14 hrs by propidium iodide staining based flow cytometric analysis relative to quercetin; format: functional
[21] = Permeability of the compound measured on acceptor plate of PAMPA membrane at 50 uM after 1 hr by HPLC analysis; format: ADME
Outline: (§4)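 Precoated PVDF PAMPA plate warmed to room temperature for 30 min. Donor held 50 μM compound in PBS with 5% DMSO; acceptor held PBS. Assembly incubated at room temperature for 1 and 5 h. Donor and acceptor aliquots analysed by HPLC; distribution given as percentage of integrated peak area.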

HCT-116 [22] = assay: Cellular uptake in human HCT116 cells assessed a bright fluorescence light at 5 uM after 12 hr by fluorescence microscopic analysis in presence of […]; format: ADME, cell-based; details: hct-116, 12 h
[23] = Permeability of the compound measured on donor plate of PAMPA membrane at 50 uM after 1 hr by HPLC analysis; format: ADME; outline: as §4
HCT-116 [24] = assay: Cellular uptake in human HCT116 cells assessed a bright fluorescence light at 5 uM after 12 hr by fluorescence microscopic analysis in presence of P-glycoprotein inhibitor verapamil; format: ADME, cell-based; details: hct-116, 12 h
[25] = Permeability of the compound measured on acceptor plate of PAMPA membrane at 50 uM after 5 hrs by HPLC analysis; format: ADME; outline: as §4
[26] = Permeability of the compound measured on donor plate of PAMPA membrane at 50 uM after 5 hrs by HPLC analysis; format: ADME; outline: as §4
[27] = Chemical stability of the compound in water assessed as half life by HPLC analysis; format: physicochemical
[28] = Half life in blood of cancer patient at 400 mg/kg, iv by HPLC analysis; format: ADME, organism-based; design: dose 400 mg/kg, route intravenous; details: human
Huh-7 [29] = assay: Cellular uptake in human HuH7 cells assessed as methyl-quercetin accumulation at 10 uM after 12 hrs by HPLC-mass spectrophotometric analysis; format: ADME, cell-based; details: huh-7, 12 h; outline: as §2
MCF7 [30] = assay: Cellular uptake in human MCF7 cells assessed as formation of oxidised quercetin in cell lysates at 10 uM after 12 hrs by HPLC-mass spectrophotometric analysis; details: mcf7, 12 h
MCF7 [31] = assay: Cellular uptake in human MCF7 cells assessed as formation of quercetin glucuronide in cell lysates at 10 uM after 12 hrs by HPLC-mass spectrophotometric analysis; details: mcf7, 12 h
Huh-7 [32] = assay: Cellular uptake in human HuH7 cells assessed as intracellular accumulation at 10 uM after 12 hrs by HPLC-mass spectrophotometric analysis; format: ADME, cell-based; details: huh-7, 12 h; outline: as §2
MCF7 [33] = assay: Cell cycle arrest in human MCF7 cells assessed as decrease in accumulation at G0/G1 phase at 50 uM after 12 hrs by propidium iodide staining based flow cytometric analysis relative to untreated control; format: functional; design: scale not given: the % may be the effect or the level left
MCF7 [34] = assay: Cellular uptake in human MCF7 cells assessed as formation of quercetin sulphate in cell lysates at 10 uM after 12 hrs by HPLC-mass spectrophotometric analysis; details: mcf7, 12 h
Huh-7 [35] = assay: Cellular uptake in human HuH7 cells assessed as quercetin-sulphate accumulation at 10 uM after 12 hrs by HPLC-mass spectrophotometric analysis; format: ADME, cell-based; details: huh-7, 12 h; outline: as §2
MCF7 [36] = assay: Cell cycle arrest in human MCF7 cells assessed as increase in accumulation at S phase at 50 uM after 14 hrs by propidium iodide staining based flow cytometric analysis relative to untreated control; format: functional
MCF7 [37] = assay: Cellular uptake in human MCF7 cells assessed as formation of methylated quercetin in cell lysates at 10 uM after 12 hrs by HPLC-mass spectrophotometric analysis; details: mcf7, 12 h

SMILES | EC50 (DU-145) [µM] | half-life [2] [h] | Drug uptake (MCF7 [3]) [%] | solubility kinetic [4] [µM] | EC50 (MCF7 [5]) [µM] | solubility kinetic [6] [µM] | Drug uptake (HCT-116 [7]) | Activity (HCT-116 [8]) | solubility kinetic [9] [µM] | EC50 (HS27) [µM] | Drug uptake (MCF7 [10]) [%] | Drug uptake (MCF7 [11]) [%] | EC50 (HCT-116 [12]) [µM] | half-life [14] [h] | Drug uptake (HCT-116 [16]) | half-life [19] [h] | permeability [21] [%] | permeability [23] [%] | permeability [25] [%] | permeability [26] [%] | also measured
CC(C)(C)C(=O)OCOc1cc(O)c2c(=O)c(O)c(-c3ccc(O)c(O)c3)oc2c1 | 10 | 4 | 21 | 200 | 20 | 5 (≈ 2.08 µg/mL) | Active | Active | 50 (≈ 20.8 µg/mL) | > 100 | 4 | 12 | 36 | > 72 | Active | 7 |  |  |  |  | Activity (MCF7 [1]): 10%; Drug uptake (Huh-7 [13]): Active; Activity (MCF7 [15]): 120%; Drug uptake (Huh-7 [17]): Active; Drug uptake (MCF7 [18]): 62%; Activity (MCF7 [20]): Active
CC(C)(C)C(=O)OCOc1c(-c2ccc(O)c(O)c2)oc2cc(O)cc(O)c2c1=O | > 100 | 52 |  | > 400 | > 100 | 100 (≈ 41.6 µg/mL) | Not Active |  | 100 (≈ 41.6 µg/mL) | > 100 |  |  | > 100 | > 72 | Not Active | 20 | 0 | 87 | 0 | 74 | Drug uptake (HCT-116 [22]): Not Active; Drug uptake (HCT-116 [24]): Not Active
O=C(O)CNC(=O)Oc1cc(-c2oc3cc(O)cc(O)c3c(=O)c2O)ccc1O [QC-12] |  | 0.8 |  | > 400 |  | > 400 |  |  | > 400 |  |  |  |  | 10 |  | 3 | 55 | 6 | 40 | 18 | half-life [27]: 16.9 h; half-life [28]: 0.39 h
O=c1c(O)c(-c2ccc(O)c(O)c2)oc2cc(O)cc(O)c12 [QUERCETIN] | > 100 | < 0.5 | 7 |  | > 100 | 100 (≈ 30.2 µg/mL) | Active | inactive |  | > 100 | 17 | 5 | > 100 | 10 | Not Active | 7 | 16 | 45 | 6 | 8 | Drug uptake (Huh-7 [29]): < 5%; Drug uptake (MCF7 [30]): Active; Drug uptake (MCF7 [31]): Active; Drug uptake (Huh-7 [32]): Not Active; Activity (MCF7 [33]): 21%; Drug uptake (MCF7 [34]): Active; Drug uptake (Huh-7 [35]): < 5%; Activity (MCF7 [36]): 78%; Drug uptake (MCF7 [18]): 5%; Drug uptake (MCF7 [37]): Active
